Many of the other results were omitted from the sample, so hits are more common in it than they were.
HCT116 PTEN-null: growth suppressors of cells with PTEN tumor suppressor deletion. AID 827. HCT116 PTEN-null viability, CellTiter-Glo, 60 h; active compounds read low. viability, % at 10 µM. hit rate 1.2% among 140,000;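 active = viability at or below a set limit, 4 SD under the median of all tested compounds, cut at about 3.7% in these data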;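 also: PTEN knockout HCT116 line with beta catenin targeted HCT116 as companion control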
H69AR inhibit: blocks growth of human H69AR lung tumor cells | viability, % at 10 µM | hit rate 6% among 85,000 | H69AR lung tumor viability, ATP luminescence, 72 h; active compounds read low;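 active = viability at or below 40%; inactive = viability above 40%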;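 also: multidrug resistant small cell line overexpressing MRP-1 efflux transporter; 100% = mean luminescence of untreated control wells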
bCat KO growth: beta-catenin-lacking colon tumor cell growth suppression; HCT116 beta-catenin knockout viability, CellTiter-Glo, 60 h; active compounds read low; viability, % at 10 µM; hit rate 1.5% among 140,000;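 active = viability at or under a set limit, the compound median less 4 SD, cut at about 6% in these data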;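 also: 0% = Hyamine 1622 control at 20 µM and 100% = untreated cell control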
HUVEC inhibit: blocks proliferation of human endothelial cells; HUVEC proliferation, CellTiter-Glo luminescence, 72 h; active compounds read low; viability, % at 10 µM (by protocol); hit rate 1.1% among 86,000; AID 648;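 active = viability at or below 30%; inactive = viability above 30%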;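 also: 100% = median luminescence of DMSO-only cell control wells on each plate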
Lung fibro prol: blocks proliferation of human lung fibroblasts | LL 47 human lung fibroblast viability, ATP luminescence; active compounds read low | viability, % at 10 µM | hit rate 1.1% among 85,000;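 active = viability at or below 50% in the single dose screen; inactive = viability above 50%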;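 also: compound exposure lasted 72 h before the ATP readout; 100% = median luminescence of untreated cell-only wells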
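Times – overnight cell rest, 72 h compound treatment at 37 °C · Test system – human lung fibroblast line LL 47, low passage · Amount – 1,150 cells in each well · Controls – cell-only wells, no compound · Doses – 0.1% DMSO in all compound wells · Measured by – CellTiter-Glo luminescence · Buffer or medium – IMEM plus 15% FBS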
Numbers without * were called inactive; nt = no result shown.

SMILES	HCT116 PTEN-null	H69AR inhibit	bCat KO growth	HUVEC inhibit	Lung fibro prol
Cn1c(=NC(=O)CCl)sc2ccccc21	4.7	1.4*	5.1*	76.3	2.4*
CCCC(=O)Nc1ccc(Cl)c(NC(=S)NC(=O)c2ccco2)c1	91.6	nt	90.0	nt	nt
Cc1nn(C)c(C(=O)N2CCOCC2)c1Cl	101.1	nt	93.8	nt	nt
O=C(Nc1ccc2c(c1)OCO2)c1cnn2c(C(F)(F)F)cc(-c3ccco3)nc12	70.2	27.4*	75.3	66.3	52.8
CCOC(=O)C1CCCN(c2cc(NCCCO)c([N+](=O)[O-])c3nonc23)C1 (configuration not stated)	94.5	nt	93.2	nt	nt
Cc1cc(N2CCOCC2)nc(NCc2ccccc2)n1	75.0	90.7	93.2	114.9	93.1
CC(C)Oc1ccc(/C=N/NC(=O)C(CSCc2ccccc2)NC(=O)c2ccc([N+](=O)[O-])cc2)cc1 (configuration not stated)	36.0	28.4*	71.3	67.4	66.0
CC(NC(=O)c1ccc([N+](=O)[O-])cc1[N+](=O)[O-])c1ccc(-c2ccccc2)cc1 (configuration not stated)	86.8	nt	85.5	nt	nt
CCOc1ccc(C2=Nn3c(nnc3-c3ccc(OC)cc3)SC2)cc1	20.4	14.1*	22.0	48.9	49.5*
Cc1ccc(C(=O)N/C(=C/c2ccc(-c3cc(C(F)(F)F)ccc3Cl)o2)C(=O)NCc2cccnc2)cc1	60.8	nt	62.8	nt	nt
CCOc1cnn(Cc2ccccc2)c(=O)c1SCc1ccccc1	87.2	nt	86.5	nt	nt
O=[N+]([O-])c1ccc(O)c(/C=N/Nc2nc3ccccc3[nH]2)c1	5.2	nt	4.2*	nt	nt
CCOc1cc(-c2cc(-c3ccc(N)cc3)nc(N)c2C#N)ccc1O	43.1	3.6*	38.7	66.4	95.3
Oc1ccc(N=Nc2cccc(C(F)(F)F)c2)cc1C=Nc1ccc(N2CCOCC2)cc1	4.4	nt	4.1*	nt	nt
Cc1ccc(S(=O)(=O)N2CCC(C(=O)NC3CCCCCC3)CC2)cc1	104.9	29.7*	112.0	99.2	nt
CCn1nnc(-c2ccccc2NS(=O)(=O)c2ccc(C(=O)OC)cc2)n1	41.3	16.9*	42.7	85.9	103.9
CC(C)(C)c1ccc(OCC(=O)N/N=C/c2cc(Br)ccc2OC(=O)c2ccco2)cc1	4.8	nt	4.8*	nt	nt
COC(=O)Cn1c(=NC(=O)c2ccc([N+](=O)[O-])s2)sc2cc(Br)ccc21	7.7	nt	14.9	nt	nt
Cc1cccc(N2CCN(C(=O)C(Cc3ccccc3)n3cccc3)CC2)c1C (configuration not stated)	44.4	22.7*	34.7	94.0	93.0
CC(C)OC(=O)c1ccc(NC(=O)Cn2c(-c3nonc3N)nc3ccccc32)cc1	71.2	54.7	73.4	60.9	91.7
COc1ccc(NC(=O)NC23CC4(C)CC(C)(CC(C)(C4)C2)C3)cc1OC	60.6	nt	56.9	nt	nt
COc1ccc(Oc2c(Cl)cnn(-c3ccc(C)cc3)c2=O)cc1	15.1	nt	5.5*	nt	nt
CCOc1cc(C#N)c(NC(=O)c2ccco2)cc1OCC	33.2	30.6*	33.1	56.8	80.4
COc1cccc(-n2c(SCC(N)=O)nc3c([nH]c4ccccc43)c2=O)c1	19.9	23.2*	17.3	72.3	65.6
Cc1ccccc1NC(=O)C(C)O/N=C/c1cccc([N+](=O)[O-])c1 (configuration not stated)	81.2	nt	88.7	nt	nt
SMILES	HCT116 PTEN-null	H69AR inhibit	bCat KO growth	HUVEC inhibit	Lung fibro prol
CC(=O)OCCCNc1cc(SCc2ccco2)c2nonc2c1[N+](=O)[O-]	3.5*	nt	2.3*	nt	nt
O=C(NC1CCCCC1)N1CCCC(c2nc(-c3cccs3)no2)C1 (configuration not stated)	93.1	90.5	83.1	93.4	93.4
CCOC(=O)c1oc2ccc(CNC3CCCCC3)c(Cl)c2c1C	58.9	18.3*	46.4	29.3*	94.7
Cc1nc2cc(N=NC3=C(O)CCCC3=O)ccc2s1	101.1	nt	87.3	nt	nt
COc1ccccc1-c1nc(-c2ccccn2)no1	38.5	39.7*	43.4	60.1	53.4
Cc1nc2sc3c(c2c2nnc(SCC(=O)NCc4ccco4)n12)CCCC3	79.9	nt	91.4	nt	nt
CN(CCOc1ccccc1)S(=O)(=O)c1ccc2oc3ccccc3c2c1	101.6	nt	93.4	nt	nt
Cc1ccc(Cn2ccc(NC(=O)c3nn(C)cc3[N+](=O)[O-])n2)cc1	2.6*	nt	5.0*	nt	nt
Cc1ccc(-n2c(SCC(=O)NCc3ccco3)nc3c(sc4ccccc43)c2=O)cc1	65.8	nt	69.0	nt	nt
CNC(=O)NC(=O)C(C)OC(=O)c1oc2ccccc2c1CSc1ccc(Cl)cc1 (configuration not stated)	84.9	nt	82.3	nt	nt
CC(=O)Nc1ccc(S(=O)(=O)NC2=C(N3CCN(Cc4ccccc4)CC3)C(=O)c3ccccc3C2=O)cc1	63.9	30.9*	55.5	7.0*	103.1
Cc1cc(N2CCC(C)CC2)nc(SCC(=O)c2ccccc2)n1	78.3	39.5*	71.8	87.6	92.4
CNCCCOc1ccc(C(C)(C)c2ccccc2)cc1	54.4	9.9*	36.7	86.5	91.9
COc1ccc(NC(=O)c2ccccn2)cc1	82.2	nt	85.5	nt	nt
Clc1ccc2[nH]c3c(NCCCN4CCOCC4)ncnc3c2c1	5.2	76.1	5.0*	69.6	78.8
CC1CCCCN1C(=S)Nc1ccc2nc3n(c(=O)c2c1)CCCCC3 (configuration not stated)	90.4	nt	79.8	nt	nt
C=CCOc1ccc(CNc2ccc(NC(=O)CC(C)C)cc2)cc1OC	97.3	nt	92.7	nt	nt
N#Cc1nc(N2CCCC2)nc(N2CCCC2)n1	15.9	85.2	11.1	89.4	76.6
CCOc1ccc2[nH]c(=O)c(CN(Cc3ccccc3OC)C(=O)c3ccccc3)cc2c1	23.5	27.0*	20.8	51.7	50.9
O=C(CN1C(=O)/C(=C/c2cccc(Br)c2)SC1=S)N1CCCC1	5.8	nt	7.6	nt	nt
O=C(COC(=O)c1cnc(Cl)c(Cl)c1)Nc1ccc(S(=O)(=O)N2CCCC2)cc1	103.6	nt	93.8	nt	nt
COC(=O)Nc1ccc(S(=O)(=O)Nc2cccc3ccccc23)cc1	86.3	35.5*	86.6	79.8	nt
CC(C)(C)NC(=O)C1Cc2ccccc2CN1C(=O)Nc1ccccc1Cl (configuration not stated)	91.1	nt	110.8	nt	nt
Cc1ccc2cccc(NC(=S)NC(=O)c3c(Br)cnn3C)c2n1	57.4	26.1*	59.1	61.7	81.8
COCc1cc(C)nc(N/N=C/c2ccc(Cl)c(Cl)c2)c1C#N	109.3	nt	101.3	nt	nt
SMILES	HCT116 PTEN-null	H69AR inhibit	bCat KO growth	HUVEC inhibit	Lung fibro prol
COc1ccc(C(=O)Cn2c(Br)nc3c2c(=O)n(C)c(=O)n3C)cc1OC	103.9	68.8	98.2	109.4	100.8
COC(=O)c1cc(=O)n(CCc2ccc(OC)cc2)c(=Nc2ccc(F)c(Cl)c2)s1	6.7	1.7*	6.5	21.9*	62.1
CCOc1ccc2[nH]c(=O)c(CN(Cc3ccco3)C(=O)c3ccc(Br)cc3)cc2c1	44.9	19.0*	49.2	57.5	66.0
Cc1ccc(C)c2[nH]c(=O)c(C(c3nnnn3C(C)(C)C)N3CC=C(c4ccc(F)cc4)CC3)cc12 (configuration not stated)	66.7	nt	66.4	nt	nt
Cc1cc(=O)[nH]c(SCC(=O)O)c1C#N	103.5	90.0	109.1	101.0	102.4
Cc1cc(C)c(C)c(OC(=O)c2sc(Cl)nc2C)c1	2.3*	nt	1.7*	nt	nt

High-throughput results as filed in PubChem BioAssay.
